ChEMBL document CHEMBL1148725, “2,2,2-Trichloro-N-({2-[2-(dimethylamino)ethyl]-1,3-dioxo-2,3-dihydro-1H-benzo[de]isoquinolin- 5-yl}carbamoyl)acetamide (UNBS3157), a novel nonhematotoxic naphthalimide derivative with potent antitumor activity” (J Med Chem, 2007)

Test system: not listed separately
Experiment: Antiproliferative activity against Hs683 cells after 72 hrs by MTT assay
Assay type: functional, cell-based, Homo sapiens, Hs 683
Settings: Homo sapiens, Hs 683, 72 h
In short: (§1)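 Cells cultured with each compound for three days; growth then read by the MTT colorimetric assay and reported as IC50 (µM).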
With `CN(C)CCN1C(=O)c2cccc3cc(NC=O)cc(c23)C1=O` the IC50 was 4.8 µM.
`CN(C)CCN1C(=O)c2cccc3cc(NCc4ccc5c(c4)OCCO5)cc(c23)C1=O` gave an IC50 of 5.5 µM.
Molecule `COC(=O)Nc1cc2c3c(cccc3c1)C(=O)N(CCN(C)C)C2=O` has an IC50 of 3.3 µM.
`CN(C)CCN1C(=O)c2cccc3cc([N+](=O)[O-])cc(c23)C1=O` [MITONAFIDE] showed an IC50 of 3.7 µM.

Same assay, conditions: hs 683
`CN(C)CCN1C(=O)c2cccc3cc(/N=C\c4cc(O)ccc4O)cc(c23)C1=O.Cl` showed an IC50 of 4.9 µM.
With `CN(C)CCN1C(=O)c2cccc3cc(NCc4ccc5c(c4)OCO5)cc(c23)C1=O.Cl` the IC50 was 4.5 µM.
Work on `CN(C)CCN1C(=O)c2cccc3cc(NCc4cc5c(cc4[N+](=O)[O-])OCO5)cc(c23)C1=O` yielded an IC50 of over 10 µM.
`CN(C)CCN1C(=O)c2cccc3cc(NCc4ccc5c(c4)OCO5)cc(c23)C1=O` gave an IC50 of 9.8 µM.

Test system: not listed separately
Experiment: Antiproliferative activity against U373MG cells after 72 hrs by MTT assay
Assay type: functional, cell-based, Homo sapiens, U-373MG ATCC
Settings: Homo sapiens, U373 MG, 72 h
In short: as §1
`CN(C)CCN1C(=O)c2cccc3cc(/N=C\c4cc(O)ccc4O)cc(c23)C1=O.Cl` gave an IC50 of 4.7 µM.
Molecule `CN(C)CCN1C(=O)c2cccc3cc(NC=O)cc(c23)C1=O` has an IC50 of 4.4 µM.
With `CN(C)CCN1C(=O)c2cccc3cc(NCc4ccc5c(c4)OCCO5)cc(c23)C1=O` the IC50 was 7.1 µM.
Molecule `COC(=O)Nc1cc2c3c(cccc3c1)C(=O)N(CCN(C)C)C2=O` has an IC50 of 4.2 µM.
In the case of `CN(C)CCN1C(=O)c2cccc3cc([N+](=O)[O-])cc(c23)C1=O` [MITONAFIDE], the IC50 is reported as 1.3 µM.

Same assay, conditions: u-373mg atcc
`CN(C)CCN1C(=O)c2cccc3cc(NCc4ccc5c(c4)OCO5)cc(c23)C1=O.Cl` gave an IC50 of 4 µM.
Work on `CN(C)CCN1C(=O)c2cccc3cc(NCc4ccc5c(c4)OCO5)cc(c23)C1=O` yielded an IC50 of over 10 µM.

Test system: HCT-15
Experiment: Antiproliferative activity against HCT15 cells after 72 hrs by MTT assay
Assay type: functional, cell-based, Homo sapiens
Settings: Homo sapiens, HCT-15, 72 h
In short: as §1
Molecule `CN(C)CCN1C(=O)c2cccc3cc(NCc4ccc5c(c4)OCO5)cc(c23)C1=O.Cl` has an IC50 of 4.5 µM.
With `CN(C)CCN1C(=O)c2cccc3cc(NC=O)cc(c23)C1=O` the IC50 was 4.3 µM.
For `CN(C)CCN1C(=O)c2cccc3cc(NCc4ccc5c(c4)OCCO5)cc(c23)C1=O`, the IC50 was 6.7 µM.
For `COC(=O)Nc1cc2c3c(cccc3c1)C(=O)N(CCN(C)C)C2=O`, the IC50 was 7.2 µM.
For `CN(C)CCN1C(=O)c2cccc3cc([N+](=O)[O-])cc(c23)C1=O` [MITONAFIDE], the IC50 was 2.6 µM.

Same assay, conditions: hct-15
`CN(C)CCN1C(=O)c2cccc3cc(/N=C\c4cc(O)ccc4O)cc(c23)C1=O.Cl` showed an IC50 of 4.3 µM.
In the case of `CN(C)CCN1C(=O)c2cccc3cc(NCc4cc5c(cc4[N+](=O)[O-])OCO5)cc(c23)C1=O`, the IC50 is reported as over 10 µM.
Molecule `CN(C)CCN1C(=O)c2cccc3cc(NCc4ccc5c(c4)OCO5)cc(c23)C1=O` has an IC50 of 8.2 µM.

Test system: LoVo
Experiment: Antiproliferative activity against LoVo cells after 72 hrs by MTT assay
Assay type: functional, cell-based, Homo sapiens
Settings: Homo sapiens, LoVo, 72 h
In short: as §1
`CN(C)CCN1C(=O)c2cccc3cc(NCc4ccc5c(c4)OCO5)cc(c23)C1=O.Cl` showed an IC50 of 3.7 µM.
With `CN(C)CCN1C(=O)c2cccc3cc(NC=O)cc(c23)C1=O` the IC50 was 6.6 µM.
With `CN(C)CCN1C(=O)c2cccc3cc(NCc4ccc5c(c4)OCCO5)cc(c23)C1=O` the IC50 was 4 µM.
In the case of `COC(=O)Nc1cc2c3c(cccc3c1)C(=O)N(CCN(C)C)C2=O`, the IC50 is reported as 4.1 µM.
Work on `CN(C)CCN1C(=O)c2cccc3cc([N+](=O)[O-])cc(c23)C1=O` [MITONAFIDE] yielded an IC50 of 0.4 µM.

Same assay, conditions: lovo
In the case of `CN(C)CCN1C(=O)c2cccc3cc(/N=C\c4cc(O)ccc4O)cc(c23)C1=O.Cl`, the IC50 is reported as 3.7 µM.
In the case of `CN(C)CCN1C(=O)c2cccc3cc(NCc4cc5c(cc4[N+](=O)[O-])OCO5)cc(c23)C1=O`, the IC50 is reported as 8.1 µM.
Molecule `CN(C)CCN1C(=O)c2cccc3cc(NCc4ccc5c(c4)OCO5)cc(c23)C1=O` has an IC50 of 4.8 µM.

Test system: A549
Experiment: Antiproliferative activity against A549 cells after 72 hrs by MTT assay
Assay type: functional, cell-based, Homo sapiens
Settings: Homo sapiens, A549, 72 h
In short: as §1
`CN(C)CCN1C(=O)c2cccc3cc(NCc4ccc5c(c4)OCO5)cc(c23)C1=O.Cl` showed an IC50 of over 10 µM.
`CN(C)CCN1C(=O)c2cccc3cc(NC=O)cc(c23)C1=O` showed an IC50 of 3.9 µM.
`CN(C)CCN1C(=O)c2cccc3cc(NCc4ccc5c(c4)OCCO5)cc(c23)C1=O` showed an IC50 of 9.7 µM.
`COC(=O)Nc1cc2c3c(cccc3c1)C(=O)N(CCN(C)C)C2=O` gave an IC50 of 5.9 µM.
`CN(C)CCN1C(=O)c2cccc3cc([N+](=O)[O-])cc(c23)C1=O` [MITONAFIDE] gave an IC50 of 2.4 µM.

Same assay, conditions: a549
`CN(C)CCN1C(=O)c2cccc3cc(/N=C\c4cc(O)ccc4O)cc(c23)C1=O.Cl` showed an IC50 of 3.9 µM.
`CN(C)CCN1C(=O)c2cccc3cc(NCc4ccc5c(c4)OCO5)cc(c23)C1=O` showed an IC50 of 8.5 µM.

Test system: MCF7
Experiment: Antiproliferative activity against MCF7 cells after 72 hrs by MTT assay
Assay type: functional, cell-based, Homo sapiens
Settings: Homo sapiens, MCF7, 72 h
In short: as §1
In the case of `CN(C)CCN1C(=O)c2cccc3cc(/N=C\c4cc(O)ccc4O)cc(c23)C1=O.Cl`, the IC50 is reported as 6.3 µM.
For `CN(C)CCN1C(=O)c2cccc3cc(NCc4ccc5c(c4)OCO5)cc(c23)C1=O.Cl`, the IC50 was over 10 µM.
For `CN(C)CCN1C(=O)c2cccc3cc(NC=O)cc(c23)C1=O`, the IC50 was 7.4 µM.
`CN(C)CCN1C(=O)c2cccc3cc(NCc4ccc5c(c4)OCCO5)cc(c23)C1=O` gave an IC50 of 8.9 µM.
In the case of `COC(=O)Nc1cc2c3c(cccc3c1)C(=O)N(CCN(C)C)C2=O`, the IC50 is reported as over 10 µM.

Test system: not listed separately
Experiment: Toxicity in ip dosed B6D2F1 mouse
Assay type: organism-based
Settings: in vivo
In short: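 Acute MTD was set by a single i.p. dose to groups of three healthy female B6D2F1 mice, at 2.5, 5, 10, 20, 40, 80 and 160 mg/kg. The MTD is the dose just below the lowest dose that killed at least one mouse.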
`CN(C)CCN1C(=O)c2cccc3cc(/N=C\c4cc(O)ccc4O)cc(c23)C1=O.Cl` gave an MTD of 40 mg/kg.
`CN(C)CCN1C(=O)c2cccc3cc(NCc4ccccc4O[C@H]4O[C@H](CO)[C@@H](O)[C@H](O)[C@H]4O)cc(c23)C1=O` showed an MTD of over 80 mg/kg.
With `CN(C)CCN1C(=O)c2cccc3cc(NCc4ccc5c(c4)OCO5)cc(c23)C1=O.Cl` the MTD was over 80 mg/kg.
With `CN(C)CCN1C(=O)c2cccc3cc(NCc4cc5c(cc4[N+](=O)[O-])OCO5)cc(c23)C1=O` the MTD was over 80 mg/kg.
For `CN(C)CCN1C(=O)c2cccc3cc(NCc4ccc5c(c4)OCO5)cc(c23)C1=O`, the MTD was over 80 mg/kg.
For `CN(C)CCN1C(=O)c2cccc3cc(NC=O)cc(c23)C1=O`, the MTD was over 80 mg/kg.
In the case of `CN(C)CCN1C(=O)c2cccc3cc(NCc4ccc5c(c4)OCCO5)cc(c23)C1=O`, the MTD is reported as over 80 mg/kg.
Molecule `COC(=O)Nc1cc2c3c(cccc3c1)C(=O)N(CCN(C)C)C2=O` has an MTD of 40 mg/kg.
Work on `CN(C)CCN1C(=O)c2cccc3cc([N+](=O)[O-])cc(c23)C1=O` [MITONAFIDE] yielded an MTD of 40 mg/kg.

Test system: L1210
Experiment: Antitumor activity in L1210 cells xenografted B6D2F1 mouse at 20 mg/kg, ip relative to control
Assay type: functional
Settings: route intraperitoneal
In short: (§2)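 Mice grafted with L1210 leukaemia cells on day 0, then dosed i.p. four times weekly on days 1-4 and 8-11. Five mice per group. Outcome is %T/C, the median survival of treated over control. Kruskal-Wallis test followed by Dunn comparisons against control.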
`CN(C)CCN1C(=O)c2cccc3cc([N+](=O)[O-])cc(c23)C1=O` [MITONAFIDE] gave an Activity of 193%.

Test system: L1210
Experiment: Antitumor activity in L1210 cells xenografted B6D2F1 mouse at 40 mg/kg, ip relative to control
Assay type: functional
Settings: route intraperitoneal
In short: as §2
`CN(C)CCN1C(=O)c2cccc3cc(/N=C\c4cc(O)ccc4O)cc(c23)C1=O.Cl` gave an Activity of 210%.
Work on `CN(C)CCN1C(=O)c2cccc3cc(NCc4ccc5c(c4)OCO5)cc(c23)C1=O` yielded an Activity of 140%.
Work on `COC(=O)Nc1cc2c3c(cccc3c1)C(=O)N(CCN(C)C)C2=O` yielded an Activity of 133%.

Test system: L1210
Experiment: Antitumor activity in L1210 cells xenografted B6D2F1 mouse at 80 mg/kg, ip relative to control
Assay type: functional
Settings: route intraperitoneal
In short: as §2
Work on `CN(C)CCN1C(=O)c2cccc3cc(NCc4ccccc4O[C@H]4O[C@H](CO)[C@@H](O)[C@H](O)[C@H]4O)cc(c23)C1=O` yielded an Activity of 113%.
`CN(C)CCN1C(=O)c2cccc3cc(NCc4ccc5c(c4)OCO5)cc(c23)C1=O.Cl` showed an Activity of 207%.
`CN(C)CCN1C(=O)c2cccc3cc(NCc4cc5c(cc4[N+](=O)[O-])OCO5)cc(c23)C1=O` gave an Activity of 157%.
In the case of `CN(C)CCN1C(=O)c2cccc3cc(NCc4ccc5c(c4)OCCO5)cc(c23)C1=O`, the Activity is reported as 150%.
